Assay results taken from the EternaBench riboswitch data.

System: MS2 coat protein
Test: apparent Kd, MS2 coat protein; higher = weaker binding; RNA-MaP array; FMN 200 µM where present
Procedure, shortened: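 Green signal from SNAP-549-labelled MS2 coat protein was normalised to red-channel RNA signal and to the median Fmax of control clusters. The protein was titrated from 0.7 or 1.5 nM, doubling to 3 µM, without and then with constant ligand, over designs transcribed by stalled E. coli RNA polymerase on Illumina sequencing-chip clusters, in 100 mM Tris-HCl pH 7.5, 80 mM KCl, 4 mM MgCl2, BSA, DTT, yeast tRNA and Tween-20. The apparent Kd is the median of filtered per-cluster binding-curve fits.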

[1] = designed as: OFF switch for flavin mononucleotide, no ligand
[2] = ligand present: flavin mononucleotide, designed as: OFF switch for flavin mononucleotide
[3] = designed as: ON switch for flavin mononucleotide, no ligand
[4] = ligand present: flavin mononucleotide, designed as: ON switch for flavin mononucleotide

| Sequence | apparent Kd [1] | apparent Kd [2] | apparent Kd [3] | apparent Kd [4] |
| --- | --- | --- | --- | --- |
| GGAAGACAAAGUCUUCCAUAACGAACAUGAGGAUCACCCAUGUAGGAUAUGCUACUCAAAGAGUAGCAGAAGGACAUGUGUCUU | 28.1 nM | 129 nM |  |  |
| GGACAUGUCGUUUACAUGAGGAUCACCCAUGUCGAUGGACAUGAGGAUAUCGAUCCGAAUCGGAUCGAGAAGGCAUGCAUGUCC |  |  | 41.8 nM | 18.6 nM |
| GGACAUUUACAGAAGGGCAAAUUUUAUAGUGAAUAUUUAGUUCUGAUUUGCAGGAUAUGUGGAACAUGAGGAUCACCCAUGUCC |  |  | 13.8 nM | 6.71 nM |
| GGACCGAGUGUGAGGAUAUGCUGGUCCUUGGAUCAGCAGAAGGCACAUGAGGAUCACCCAUGUGGUGUCGGUCC | 573 nM | 203 nM |  |  |
| GGACCGUGAAGAGUUGGCGGUCGGCAGGAUAUGACAUGAGGAUCACCCAUGUGAACUCCAUUGGGUCAGAAGGGCCACGACACA | 37.5 nM | 108 nM |  |  |
| GGACGGUUCGUCAGGAUAUGCUCUACCUCGGUAGAGCAGAAGGGACAUGAGGAUCACCCAUGUGAGAACUGUUC | 18.4 nM | 17.3 nM |  |  |
| GGACGGUUUGUCAGGAUAUGCUCUACCUCGGUAGAGCAGAAGGGACAUGAGGAUCACCCAUGUGAAAACUGUUC | 22.8 nM | 25.2 nM |  |  |
| GGACGUAAAGAGAAGGGCUACUGGUUGAAACCUGCGGCCUCUGGAACAUGAGGAUCACCCAUGUAGCAGGAUAUCUUUGCACCA | 157 nM | 26.7 nM |  |  |
| GGACGUCACAUCUACAUGAGGAUCACCCAUGUCGAAAGACAUGAGGAUAUGCAUCCUAAUUGGAUGCAGAAGGCAUGGACGUCC |  |  | 667 nM | 69.7 nM |
| GGACGUCACAUGAACAUGAGGAUCACCCAUGUAAAUUCUCAUGAGGAUAUGGAUCCUAAUUGGAUCCAGAAGGCGUGGACGUCC |  |  | 1030 nM | 415 nM |
| GGACGUCACUCAAACAAUUAAACAUGAGGAUCACCCAUGUCACAGGAUAUGGAUCCUAAUUGGAUCCAGAAGGGUGAGACGUCC |  |  | 251 nM | 222 nM |
| GGACGUCGCAUUAACAUGAGGAUCACCCAUGUCAAAGGACAUGAGGAUAUGGAUCCUAAUUGGAUCCAGAAGGCAUGGACGUCC |  |  | 485 nM | 35.8 nM |
| GGACGUCUCAUUAACAUGAGGAUCACCCAUGUCAAAAGACAUGAGGAUAUGGAACCUAAUUGGUUCCAGAAGGCAUGGACGUCC |  |  | 802 nM | 62.6 nM |
| GGACGUCUCAUUAACAUGAGGAUCACCCAUGUCAAAAGACAUGAGGAUAUGGUUCCUAAUUGGAACCAGAAGGCAUGGACGUCC |  |  | 853 nM | 67.8 nM |
| GGAGAGGACAGAGGAUAUACGUGCUAGAGAUACUAGCAAAAUUUCCUCACAUGAGGAUCACCCAUGUAGAAGGCUGUCCUAUCG | 16.6 nM | 309 nM |  |  |
| GGAGAUACAUGAGGAUCACCCAUGUAGGAUAUCGGGCCCAUAUAUGGCGAAAGCCAUAUAUGGGCCGAGAAGGGCGUACACACC | 7.63 nM | 7.45 nM |  |  |
| GGAGCACACAUUAACAUGAGGAUCACCCAUGUCAAAAGACAUGAGGAUAUGGAUCCGAAAAGGAUCCAGAAGGCAUGGAGCUCC |  |  | 169 nM | 10.5 nM |
| GGAGCAUAUCAAUACAUGAGGAUCACCCAUGUCGAAUGAUAUGAGGAUAUGCAUCGGAAAACGAUGUAGAAGGCAUAGUGCUCC |  |  | 9.14 nM | 5.58 nM |
| GGAGCCGGUACUGAGGAUAUUCAUAUUAAAACAUGAGGAUCACCCAUGUAGGCCAGAAGGCCUUGGGAGAAGGCAGGCCAGCUCG |  |  | 378 nM | 31.4 nM |
| GGAGCUCACAUUAACAUGAGGAUCACCCAUGUCUCUAGACAUGAGGAUAUGGAUCCUAAUUGGAUCCAGAAGGCAUGGAGCUCC |  |  | 1450 nM | 118 nM |
| GGAUAGGACAGAGGAUAUACGGAUAGGAUCUACUAUCUUUCUCAAAUAACAUGAGGAUCACCCAUGUAGAAGGCUGUCCUAUCG | 21.5 nM | 122 nM |  |  |

| Sequence | apparent Kd [1] | apparent Kd [2] | apparent Kd [3] | apparent Kd [4] |
| --- | --- | --- | --- | --- |
| GGAUAGGACAGAGGAUAUACGUGCUAGAGAUAAUAGCAAAAUUUCCUCACAUGAGGAUCACCCAUGUAGAAGGCUGUCCUAUCG | 19.5 nM | 250 nM |  |  |
| GGAUAGGACAGAGGAUAUACGUGCUAGAGAUACUAGCAAAACUUCCUCACAUGAGGAUCACCCAUGUAGAAGGCUGUCCUAUCG | 16.7 nM | 564 nM |  |  |
| GGAUAGGACAGAGGAUAUACGUGCUAGAGAUACUAGCAAAAUUUCCUCACAUGAGGAUCACCCAUGUAGAAGGCUGGCCUAUCG | 14.1 nM | 379 nM |  |  |
| GGAUAGGACAGAGGAUAUACGUGCUAGAGAUACUAGCAAAAUUUCCUCACAUGAGGAUCACCCAUGUAGAAGGCUUUCCUAUCG | 6.3 nM | 37 nM |  |  |
| GGAUAGGACAGAGGAUAUACGUGCUAGAGAUACUAGGAAAAUUUCCUCACAUGAGGAUCACCCAUGUAGAAGGCUGUCCUAUCG | 305 nM | 51.7 nM |  |  |
| GGAUAGGACAGAGGAUAUACGUGCUAGAGGUACUAGCAAAAUUUCCUCACAUGAGGAUCACCCAUGUAGAAGGCUGUCCUAUCG | 17 nM | 461 nM |  |  |
| GGAUAGUGUCGUUAUCCGUAGCGAACAUGAGGAUCACCCAUGUAGGAUAUGUUACUAAACUAGUAACAGAAGGGCGUGAGUCUU | 94.2 nM | 108 nM |  |  |
| GGAUAGUGUCGUUAUCCGUAGCGAACAUGAGGAUCACCCAUGUAGGAUAUGUUAUUAAACUAAUAACAGAAGGACGUUGGUCUC | 66.2 nM | 434 nM |  |  |
| GGAUCGAGUGUGAGGAUAUGCUGGUCCUUGGAUCAGCAGAAGGCACAUGAGGAUCACCCAUGUGUUCCCGAUCC | 43.6 nM | 626 nM |  |  |
| GGAUCGUAUGUCAGGAUAUACCACUGGAUACAGUGGUAGAAGGGACAUGAGGAUCACCCAUGUCUUAUCGAUCC | 13.2 nM | 18.3 nM |  |  |
| GGAUGACAAAGUCAUCCAAUACGAACAUGAGGAUCACCCAUGUAGGAUAUGCUAGUCAAAGACUAGCAGAAGGACAUGUGCCUU | 39.2 nM | 238 nM |  |  |
| GGAUGACAAAGUCAUCCAAUUCGAACAUGAGGAUCACCCAUGUAGGAUAUCGUACUCAAAGAGUACGAGAAGGACAUGUGCUUU | 40.3 nM | 154 nM |  |  |
| GGAUGACAAAGUCAUCCAAUUCGAACAUGAGGAUCACCCAUGUAGGAUAUGCUACACAAAGUGUAGCAGAAGGACAUGUGCCUU | 30.7 nM | 183 nM |  |  |
| GGAUGACAAAGUCAUCCAAUUCGAACAUGAGGAUCACCCAUGUAGGAUAUGCUACACAAAGUGUAGCAGAAGGACAUGUGCUUU | 36.5 nM | 169 nM |  |  |
| GGAUGACAAAGUCAUCCUAAACGAACAUGAGGAUCACCCAUGUAGGAUAUGCUACUCAAAGAGUAGCAGAAGGACAUGUGCCUU | 37.3 nM | 260 nM |  |  |
| GGAUGACAAAGUCAUCCUAUUCGAACAUGAGGAUCACCCAUGUAGGAUAUGCUAGUCAAAGACUAGCAGAAGGACAUGUGCCUU | 36.4 nM | 164 nM |  |  |
| GGAUGAGAAACUCAUCCAAUACGAACAUGAGGAUCACCCAUGUAGGAUAUGCUACUCAAAGAGUAGCAGAAGGACAUGUGCCUU | 30 nM | 254 nM |  |  |
| GGAUGAUAGACAGGAUAUUGAUUGUAAUUAUGUCAAGAAGGGUCUUUGAUUUAAACGACCAGUUACAUGAGGAUCACCCAUGUU |  |  | 30.7 nM | 21 nM |
| GGAUGAUUAAUAGGAUAUUAUUUGUAAAUUGGUUAAGAAGGAUUAAUGAUUUAAACGACCUGUUACAUGAGGAUCACCCAUGUU |  |  | 45.1 nM | 35.2 nM |
| GGAUGUAAGGAGAAGGGCUACUGGUUGAAACCUGCGGCCUCUGGAACAUGAGGAUCACCCAUGUAGCAGGAUAUCCUUGCGUGA | 129 nM | 46.3 nM |  |  |
